{"source": "ChEMBL document CHEMBL4038325", "about": "“Opioid Receptor Modulators with a Cinnamyl Group” (J Med Chem, 2017)", "note": "The source made the active and inactive calls. The calls are words filed in the database; no cut-off is given here."}
{"target": "T1, Mu-type opioid receptor (Homo sapiens, UniProt P35372)", "T1 sequence (P35372 whole entry)": "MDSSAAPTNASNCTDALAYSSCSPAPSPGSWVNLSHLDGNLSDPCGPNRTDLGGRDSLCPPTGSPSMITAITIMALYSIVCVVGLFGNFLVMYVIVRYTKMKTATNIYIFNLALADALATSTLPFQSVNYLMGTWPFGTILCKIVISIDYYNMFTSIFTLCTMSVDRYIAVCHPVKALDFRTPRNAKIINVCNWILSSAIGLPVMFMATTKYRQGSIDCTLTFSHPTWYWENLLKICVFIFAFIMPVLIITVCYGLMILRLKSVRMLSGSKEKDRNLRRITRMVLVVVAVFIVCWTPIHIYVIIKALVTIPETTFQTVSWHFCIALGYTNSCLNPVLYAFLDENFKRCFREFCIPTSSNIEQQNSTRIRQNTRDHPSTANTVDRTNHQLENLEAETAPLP", "assay": "Agonist activity at recombinant human MOR expressed in HEK293T cells assessed as inhibition of forskolin-stimulated cAMP level at 10 uM preincubated for 15 to 20 mins followed by forskolin addition by GloSensor assay relative to control", "assay_type": "functional, cell-based", "details": "HEK-293T", "summary_of_the_method": "(§1)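 HEK293T transiently co-transfected (calcium phosphate) with DOR or MOR plus pGloSensor-22F. Cells were loaded with luciferin in HBSS/20 mM HEPES pH 7.4 for 90 min, then given compound in triplicate for 15-20 min at 37°C. Forskolin added (final 10 µM); luminescence read. cAMP signal normalized to forskolin-alone control.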"}
{"smiles": "COc1ccccc1N1CCN(CC(Cc2ccccc2)C(=O)NCC(=O)O)CC1", "note": "(stereo not drawn)", "inhibition": "inactive"}
{"smiles": "O=C(O)CNC(=O)C(Cc1ccccc1)CN1CCN(c2ccccc2)CC1", "note": "(stereo not drawn)", "inhibition": "inactive"}
{"smiles": "O=C(O)CNC(=O)C(Cc1ccccc1)CN1CCN(c2ccccc2O)CC1", "note": "(stereo not drawn)", "inhibition": "inactive"}
{"smiles": "COc1ccc(N2CCN(CC(Cc3ccccc3)C(=O)NCC(=O)O)CC2)cc1", "note": "(stereo not drawn)", "inhibition": "inactive"}
{"target": "Delta-type opioid receptor (Homo sapiens) (UniProt P41143)", "sequence (P41143 whole entry)": "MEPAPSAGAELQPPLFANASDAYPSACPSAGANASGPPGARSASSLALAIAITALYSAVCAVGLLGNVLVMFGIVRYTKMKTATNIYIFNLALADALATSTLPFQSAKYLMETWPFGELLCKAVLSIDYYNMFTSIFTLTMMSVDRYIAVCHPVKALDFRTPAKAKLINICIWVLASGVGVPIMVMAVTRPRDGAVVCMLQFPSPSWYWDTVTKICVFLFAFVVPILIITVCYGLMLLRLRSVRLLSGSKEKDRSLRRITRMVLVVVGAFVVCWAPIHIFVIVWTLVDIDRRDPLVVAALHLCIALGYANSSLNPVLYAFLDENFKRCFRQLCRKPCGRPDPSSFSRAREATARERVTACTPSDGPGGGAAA", "assay": "Agonist activity at recombinant human DOR expressed in HEK293T cells assessed as inhibition of forskolin-stimulated cAMP level at 10 uM preincubated for 15 to 20 mins followed by forskolin addition by GloSensor assay relative to control", "assay_type": "functional, cell-based", "details": "HEK-293T", "summary_of_the_method": "as §1"}
{"smiles": "CC(C)C[C@H](NC(=O)/C(=C/c1ccccc1)CN1CC[C@@](C)(c2cccc(O)c2)[C@@H](C)C1)C(=O)O", "inhibition": "inactive"}
{"smiles": "CC(C)[C@H](NC(=O)/C(=C/c1ccccc1)CN1CC[C@@](C)(c2cccc(O)c2)[C@@H](C)C1)C(=O)O", "inhibition": "inactive"}
{"smiles": "CC1(c2cccc(O)c2)CCN(C/C(=C\\c2ccccc2)C(=O)O)CC1", "inhibition": "inactive"}
{"smiles": "C[C@H]1CN(C[C@H](Cc2ccccc2)C(=O)NCC(=O)O)CC[C@@]1(C)c1cccc(O)c1", "inhibition": "inactive"}
{"smiles": "CCCC(NC(=O)/C(=C/c1ccccc1)CN1CC[C@@](C)(c2cccc(O)c2)[C@@H](C)C1)C(=O)O", "note": "(stereo partly drawn)", "inhibition": "inactive"}
{"smiles": "CCC(C)C(NC(=O)/C(=C/c1ccccc1)CN1CC[C@@](C)(c2cccc(O)c2)[C@@H](C)C1)C(=O)O", "note": "(stereo partly drawn)", "inhibition": "inactive"}
{"target": "Delta-type opioid receptor (Homo sapiens) (UniProt P41143)", "assay": "Antagonist activity at recombinant human DOR expressed in HEK293T cells assessed as reduction in DADLE-induced inhibition of forskolin-stimulated cAMP level at 10 uM preincubated for 15 to 20 mins followed by DADLE and forskolin addition by GloSensor assay relative to control", "assay_type": "functional, cell-based", "details": "HEK-293T", "summary_of_the_method": "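HEK293T transiently expressing DOR plus GloSensor-22F were given compound in triplicate for 15-20 min at 37°C. DADLE (1 µM) was then added, followed by forskolin (10 µM); luminescence read. Signal normalized to % control (agonist + forskolin).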"}
{"smiles": "CC(C)C[C@H](NC(=O)/C(=C/c1ccccc1)CN1CC[C@@](C)(c2cccc(O)c2)[C@@H](C)C1)C(=O)O", "inhibition": "inactive"}
{"smiles": "CC(C)[C@H](NC(=O)/C(=C/c1ccccc1)CN1CC[C@@](C)(c2cccc(O)c2)[C@@H](C)C1)C(=O)O", "inhibition": "inactive"}
{"smiles": "CC1(c2cccc(O)c2)CCN(C/C(=C\\c2ccccc2)C(=O)O)CC1", "inhibition": "inactive"}
{"smiles": "C[C@H]1CN(C[C@H](Cc2ccccc2)C(=O)NCC(=O)O)CC[C@@]1(C)c1cccc(O)c1", "inhibition": "inactive"}
{"smiles": "CCCC(NC(=O)/C(=C/c1ccccc1)CN1CC[C@@](C)(c2cccc(O)c2)[C@@H](C)C1)C(=O)O", "note": "(stereo partly drawn)", "inhibition": "inactive"}
{"smiles": "CCC(C)C(NC(=O)/C(=C/c1ccccc1)CN1CC[C@@](C)(c2cccc(O)c2)[C@@H](C)C1)C(=O)O", "note": "(stereo partly drawn)", "inhibition": "inactive"}
{"target": "T1, Mu-type opioid receptor", "assay_type": "functional, cell-based, HEK-293T", "details": "read-out: IC50", "units": {"IC50": "nM"}}
{"smiles": "CC(C)C[C@H](NC(=O)/C(=C/c1ccccc1)CN1CC[C@@](C)(c2cccc(O)c2)[C@@H](C)C1)C(=O)O", "IC50": 780}
{"smiles": "CC(C)[C@H](NC(=O)/C(=C/c1ccccc1)CN1CC[C@@](C)(c2cccc(O)c2)[C@@H](C)C1)C(=O)O", "IC50": 650}
{"smiles": "CC1(c2cccc(O)c2)CCN(C/C(=C\\c2ccccc2)C(=O)O)CC1", "IC50": 18}
{"smiles": "CCCC(NC(=O)/C(=C/c1ccccc1)CN1CC[C@@](C)(c2cccc(O)c2)[C@@H](C)C1)C(=O)O", "note": "(stereo partly drawn)", "IC50": 2320}
{"smiles": "CCC(C)C(NC(=O)/C(=C/c1ccccc1)CN1CC[C@@](C)(c2cccc(O)c2)[C@@H](C)C1)C(=O)O", "note": "(stereo partly drawn)", "IC50": 1600}
{"target": "T1, Mu-type opioid receptor", "assay_type": "functional, cell-based, HEK-293T", "details": "read-out: pIC50 (converted)", "units": {"IC50": "nM"}}
{"smiles": "CC(C)C[C@H](NC(=O)/C(=C/c1ccccc1)CN1CC[C@@](C)(c2cccc(O)c2)[C@@H](C)C1)C(=O)O", "IC50": "782 to 794"}
{"smiles": "CC(C)[C@H](NC(=O)/C(=C/c1ccccc1)CN1CC[C@@](C)(c2cccc(O)c2)[C@@H](C)C1)C(=O)O", "IC50": "658 to 661"}
{"smiles": "CC1(c2cccc(O)c2)CCN(C/C(=C\\c2ccccc2)C(=O)O)CC1", "IC50": "18.6 to 76.6"}
{"smiles": "CCCC(NC(=O)/C(=C/c1ccccc1)CN1CC[C@@](C)(c2cccc(O)c2)[C@@H](C)C1)C(=O)O", "note": "(stereo partly drawn)", "IC50": "2320 to 2340"}
{"smiles": "CCC(C)C(NC(=O)/C(=C/c1ccccc1)CN1CC[C@@](C)(c2cccc(O)c2)[C@@H](C)C1)C(=O)O", "note": "(stereo partly drawn)", "IC50": "1600 to 1620"}
{"target": "T2, Kappa-type opioid receptor (Homo sapiens, UniProt P41145)", "T2 sequence (P41145 whole entry)": "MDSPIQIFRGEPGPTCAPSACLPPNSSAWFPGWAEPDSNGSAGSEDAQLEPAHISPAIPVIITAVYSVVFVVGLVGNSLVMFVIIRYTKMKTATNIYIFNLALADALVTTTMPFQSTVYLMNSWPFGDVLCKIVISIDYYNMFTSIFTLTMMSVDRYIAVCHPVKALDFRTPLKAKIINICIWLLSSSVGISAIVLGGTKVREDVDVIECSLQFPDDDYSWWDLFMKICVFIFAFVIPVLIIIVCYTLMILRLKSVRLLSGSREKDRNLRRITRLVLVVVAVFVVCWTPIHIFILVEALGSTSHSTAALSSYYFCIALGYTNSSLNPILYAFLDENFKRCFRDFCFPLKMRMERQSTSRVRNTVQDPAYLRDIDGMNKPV", "details": "HEK-293T, at 10 µM"}
{"smiles": "CC(C)C[C@H](NC(=O)/C(=C/c1ccccc1)CN1CC[C@@](C)(c2cccc(O)c2)[C@@H](C)C1)C(=O)O", "inhibition": "inactive"}
{"smiles": "CC(C)[C@H](NC(=O)/C(=C/c1ccccc1)CN1CC[C@@](C)(c2cccc(O)c2)[C@@H](C)C1)C(=O)O", "inhibition": "inactive"}
{"smiles": "COc1ccccc1N1CCN(CC(Cc2ccccc2)C(=O)NCC(=O)O)CC1", "note": "(stereo not drawn)", "inhibition": "inactive"}
{"smiles": "CC1(c2cccc(O)c2)CCN(C/C(=C\\c2ccccc2)C(=O)O)CC1", "inhibition": "inactive"}
{"smiles": "C[C@H]1CN(C[C@H](Cc2ccccc2)C(=O)NCC(=O)O)CC[C@@]1(C)c1cccc(O)c1", "inhibition": "inactive"}
{"smiles": "O=C(O)CNC(=O)C(Cc1ccccc1)CN1CCN(c2ccccc2)CC1", "note": "(stereo not drawn)", "inhibition": "inactive"}
{"smiles": "Cc1cccc(Oc2ccc(C(=O)N[C@H](CN3CCN(c4cccc(O)c4)[C@@H](C)C3)C(C)C)cc2)c1", "inhibition": "Active"}
{"smiles": "CCCC(NC(=O)/C(=C/c1ccccc1)CN1CC[C@@](C)(c2cccc(O)c2)[C@@H](C)C1)C(=O)O", "note": "(stereo partly drawn)", "inhibition": "inactive"}
{"smiles": "CCC(C)C(NC(=O)/C(=C/c1ccccc1)CN1CC[C@@](C)(c2cccc(O)c2)[C@@H](C)C1)C(=O)O", "note": "(stereo partly drawn)", "inhibition": "inactive"}
{"smiles": "O=C(O)CNC(=O)/C(=C/c1ccccc1)CN1CCN(c2cccc(O)c2)CC1", "inhibition": "inactive"}
{"smiles": "O=C(O)CNC(=O)C(Cc1ccccc1)CN1CCN(c2ccccc2O)CC1", "note": "(stereo not drawn)", "inhibition": "inactive"}
{"smiles": "COc1ccc(N2CCN(CC(Cc3ccccc3)C(=O)NCC(=O)O)CC2)cc1", "note": "(stereo not drawn)", "inhibition": "inactive"}
{"target": "T2, Kappa-type opioid receptor", "details": "HEK-293T, at 10 µM", "remark": "another data set of the same source"}
{"smiles": "CC(C)C[C@H](NC(=O)/C(=C/c1ccccc1)CN1CC[C@@](C)(c2cccc(O)c2)[C@@H](C)C1)C(=O)O", "inhibition": "inactive"}
{"smiles": "CC(C)[C@H](NC(=O)/C(=C/c1ccccc1)CN1CC[C@@](C)(c2cccc(O)c2)[C@@H](C)C1)C(=O)O", "inhibition": "inactive"}
{"smiles": "COc1ccccc1N1CCN(CC(Cc2ccccc2)C(=O)NCC(=O)O)CC1", "note": "(stereo not drawn)", "inhibition": "inactive"}
{"smiles": "CC1(c2cccc(O)c2)CCN(C/C(=C\\c2ccccc2)C(=O)O)CC1", "inhibition": "inactive"}
{"smiles": "C[C@H]1CN(C[C@H](Cc2ccccc2)C(=O)NCC(=O)O)CC[C@@]1(C)c1cccc(O)c1", "inhibition": "inactive"}
{"smiles": "O=C(O)CNC(=O)C(Cc1ccccc1)CN1CCN(c2ccccc2)CC1", "note": "(stereo not drawn)", "inhibition": "inactive"}
{"smiles": "CCCC(NC(=O)/C(=C/c1ccccc1)CN1CC[C@@](C)(c2cccc(O)c2)[C@@H](C)C1)C(=O)O", "note": "(stereo partly drawn)", "inhibition": "inactive"}
{"smiles": "CCC(C)C(NC(=O)/C(=C/c1ccccc1)CN1CC[C@@](C)(c2cccc(O)c2)[C@@H](C)C1)C(=O)O", "note": "(stereo partly drawn)", "inhibition": "inactive"}
{"smiles": "O=C(O)CNC(=O)C(Cc1ccccc1)CN1CCN(c2ccccc2O)CC1", "note": "(stereo not drawn)", "inhibition": "inactive"}
{"smiles": "COc1ccc(N2CCN(CC(Cc3ccccc3)C(=O)NCC(=O)O)CC2)cc1", "note": "(stereo not drawn)", "inhibition": "inactive"}
{"target": "T1, Mu-type opioid receptor", "details": "HEK-293T, at 10 µM"}
{"smiles": "CC(C)C[C@H](NC(=O)/C(=C/c1ccccc1)CN1CC[C@@](C)(c2cccc(O)c2)[C@@H](C)C1)C(=O)O", "inhibition": "50%"}
{"smiles": "CC(C)[C@H](NC(=O)/C(=C/c1ccccc1)CN1CC[C@@](C)(c2cccc(O)c2)[C@@H](C)C1)C(=O)O", "inhibition": "50%"}
{"smiles": "COc1ccccc1N1CCN(CC(Cc2ccccc2)C(=O)NCC(=O)O)CC1", "note": "(stereo not drawn)", "inhibition": "inactive"}
{"smiles": "CC1(c2cccc(O)c2)CCN(C/C(=C\\c2ccccc2)C(=O)O)CC1", "inhibition": "50%"}
{"smiles": "C[C@H]1CN(C[C@H](Cc2ccccc2)C(=O)NCC(=O)O)CC[C@@]1(C)c1cccc(O)c1", "inhibition": "50%"}
{"smiles": "O=C(O)CNC(=O)C(Cc1ccccc1)CN1CCN(c2ccccc2)CC1", "note": "(stereo not drawn)", "inhibition": "inactive"}
{"smiles": "CCCC(NC(=O)/C(=C/c1ccccc1)CN1CC[C@@](C)(c2cccc(O)c2)[C@@H](C)C1)C(=O)O", "note": "(stereo partly drawn)", "inhibition": "50%"}
{"smiles": "CCC(C)C(NC(=O)/C(=C/c1ccccc1)CN1CC[C@@](C)(c2cccc(O)c2)[C@@H](C)C1)C(=O)O", "note": "(stereo partly drawn)", "inhibition": "50%"}
{"smiles": "O=C(O)CNC(=O)C(Cc1ccccc1)CN1CCN(c2ccccc2O)CC1", "note": "(stereo not drawn)", "inhibition": "inactive"}
{"smiles": "COc1ccc(N2CCN(CC(Cc3ccccc3)C(=O)NCC(=O)O)CC2)cc1", "note": "(stereo not drawn)", "inhibition": "inactive"}
